Screening data (PubChem BioAssay)
Yeast growth inh: reduces growth of yeast BB579 in restrictive medium. S. cerevisiae BB579 growth, OD615, 48 h. inhibition, % at 10 µM. 140,000 compounds, 0.51% hits;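 active means inhibition above a set limit, 3 SD over the mean compound inhibition, cut at about 44% in these data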
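System: Saccharomyces cerevisiae DeaD strain BB579, replicative lifespan model yeast | Buffer or medium: Restrictive glucose-based CSMM-D medium | Times: 4 h preincubation and 48 h exposure at 30 °C | Detection: OD615 turbidity measurement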
Measles CPE: protection of cells from measles virus; 140,000 compounds, 1.5% hits; protection (pct of control), % at 4 µM; Measles virus-infected cells, CPE protection, absorbance; in the data active means protection mostly above about 24%, no sharp cut-off; inactive means mostly below about 26%
Yeast lifespan up: yeast lifespan extension | S. cerevisiae growth with nicotinamide, OD615; deaD strain in restrictive glucose medium | 130,000 compounds, 0.68% hits | inhibition of the nicotinamide effect, % at 10 µM | AID 775;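 active means inhibition above a set limit, placed 3 SD over the median of all compounds, cut at about 26% in these data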;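 further: 0% = nicotinamide-treated wells and 100% = cells grown without nicotinamide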
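Assay system: DeaD-strain S. cerevisiae. Medium: CSMM-D glucose medium, restrictive. Reagent: nicotinamide, 1.5 mM, co-present with compound. Compound: 10 µM single point, 0.25% DMSO. Schedule: culture preincubation 4 h, compound exposure 48 h, both 30 °C. Detection: absorbance at 615 nm.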
DAT uptake mod: modulates human dopamine transporter uptake under cocaine. Q01959. LLC-PK1 hDAT cells, [14C]-dopamine uptake with cocaine IC80; actives deviate in either direction. B-score at 10 µM. 110,000 compounds, 1.3% hits. AID 449768;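 active means Z score or B-score, a plate-position-corrected score, falls beyond the plate's 99.7% confidence bounds, in either direction; inactive means both scores lie inside the 99.7% bounds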;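 further: scored against the spread of the other compound wells on the same plate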
Target sequence (Q01959 whole entry, looked up): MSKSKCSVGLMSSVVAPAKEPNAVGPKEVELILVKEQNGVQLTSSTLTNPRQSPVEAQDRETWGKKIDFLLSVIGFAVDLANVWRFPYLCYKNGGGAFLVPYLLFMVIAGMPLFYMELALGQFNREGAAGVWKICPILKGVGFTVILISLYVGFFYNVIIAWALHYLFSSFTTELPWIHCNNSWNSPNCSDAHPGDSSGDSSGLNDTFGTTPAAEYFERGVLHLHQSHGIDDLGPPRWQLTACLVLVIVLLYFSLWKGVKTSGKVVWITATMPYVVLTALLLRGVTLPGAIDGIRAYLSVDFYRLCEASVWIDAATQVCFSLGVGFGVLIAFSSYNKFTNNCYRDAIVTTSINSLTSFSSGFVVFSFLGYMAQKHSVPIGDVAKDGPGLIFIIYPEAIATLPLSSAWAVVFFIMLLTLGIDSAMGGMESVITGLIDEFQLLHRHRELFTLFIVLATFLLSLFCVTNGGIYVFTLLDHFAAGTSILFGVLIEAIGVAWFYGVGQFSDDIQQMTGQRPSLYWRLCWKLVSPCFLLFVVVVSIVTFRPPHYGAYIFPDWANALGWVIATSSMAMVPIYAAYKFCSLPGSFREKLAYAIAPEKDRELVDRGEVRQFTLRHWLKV
WT yeast gro inh: growth inhibition of WT yeast, mitochondrial fusion screen | 190,000 compounds, 2.1% hits | mitochondrial fusion phenotypic screen, WT strain | inhibition, % at 10 µM | AID 1362; in the data active means inhibition above about 58%; tested in S. cerevisiae
RAM inhibit: blocks the yeast RAM network. inhibition, % at 50 µM. S. cerevisiae dse1pr::URA3 reporter, 5-FOA growth OD615, 2 d; analog-sensitive cbk1-as2 kinase mutant strain. 190,000 compounds, 1.8% hits. AID 868;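 active means inhibition above a set limit, 3 SD over mean compound inhibition, cut at about 8.4% in these data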;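 further: 0% = DMSO-only wells with no growth and 100% = 10 µM 1-NA-PP1 full growth; inhibition rescues growth on 5-FOA so higher OD means more RAM inhibition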
* = called active by the depositor. Most compounds without a hit are left out; they make up all but 6.1% or so of the library.

Results for COc1ccc(C(=O)O/N=C(\C)c2ccccc2)cc1 ?
Yeast growth inh: 9; Measles CPE: 3; Yeast lifespan up: -12; DAT uptake mod: 0.0021; WT yeast gro inh: 75*; RAM inhibit: 0

Results for O=c1c(C(c2ccccc2)c2c(O)sc3ccccc3c2=O)c(O)sc2ccccc12 ?
Yeast growth inh: -9; Measles CPE: 5; Yeast lifespan up: 26*; WT yeast gro inh: -12

How did O=C(C(Cc1ccccc1)n1cccc1)N1CCN(c2ncccn2)CC1 (stereo unspecified) do in these assays?
Yeast growth inh: -20; Measles CPE: 19; Yeast lifespan up: -8; DAT uptake mod: -0.27; WT yeast gro inh: -3; RAM inhibit: 2

How did O=C(CCCCCN1C(=O)c2ccccc2C1=O)Nc1ccc(S(=O)(=O)N2CCCCC2)cc1 do in these assays?
Yeast growth inh: -43; Measles CPE: 2; Yeast lifespan up: -19; DAT uptake mod: -0.84; WT yeast gro inh: 68*; RAM inhibit: 7

How did CSc1nc(N)nc(SCC(=O)Nc2ccc(Cl)cc2)c1C#N do in these assays?
Yeast growth inh: -72; Measles CPE: 11; Yeast lifespan up: -4; DAT uptake mod: 0.27; WT yeast gro inh: 14; RAM inhibit: 4

How did Cc1nc(N2CCN(c3ccccc3)CC2)c2c3c(sc2n1)CCC3 do in these assays?
WT yeast gro inh: 74*

Results for CS(=O)(=O)c1cnc(-c2ccccc2)nc1-c1ccccc1Cl ?
WT yeast gro inh: -4; RAM inhibit: 0

How did Clc1ccc(OCc2nn3c(C4CCCCC4)nnc3s2)cc1 do in these assays?
Yeast growth inh: -6; Measles CPE: 5; Yeast lifespan up: -22; DAT uptake mod: 1.3; WT yeast gro inh: 30; RAM inhibit: 0

How did CCC(C)NC(=O)CC(NS(=O)(=O)c1ccc(NC(C)=O)cc1)C(C)C (stereo unspecified) do in these assays?
WT yeast gro inh: 6; RAM inhibit: 2

What do the screens show for `CSc1cccc(NC(=O)Cn2cccc2)c1`?
Yeast growth inh: -29; Measles CPE: 80*; Yeast lifespan up: -15; DAT uptake mod: -1; WT yeast gro inh: -12; RAM inhibit: 3

Results for CCc1ccc(C2=NN(c3ccc(S(N)(=O)=O)cc3)C(c3ccc(F)cc3)C2)cc1 (stereo unspecified) ?
Yeast growth inh: -11; Measles CPE: 12; Yeast lifespan up: 1; DAT uptake mod: 0.21; WT yeast gro inh: 94*; RAM inhibit: 3

What do the screens show for `CCc1nnc(NC(=O)c2cccc(S(=O)(=O)N(C)c3ccccc3)c2)s1`?
Yeast growth inh: -91; Measles CPE: 3; Yeast lifespan up: 71*; WT yeast gro inh: 3; RAM inhibit: 2

What do the screens show for `O=C(Cc1ccccc1)NCc1ccc(-n2cccc2)cc1`?
WT yeast gro inh: -6; RAM inhibit: 4

What do the screens show for `O=C(Nc1ccc2oc(-c3ccccc3)nc2c1)c1ccc2c(c1)OCCO2`?
Yeast growth inh: -37; Measles CPE: 5; Yeast lifespan up: -22; DAT uptake mod: 0.85; WT yeast gro inh: 1; RAM inhibit: 2

What do the screens show for `O=C(NCc1cccnc1)C1CCCN(S(=O)(=O)c2ccc(Br)cc2)C1` (stereo unspecified)?
Yeast growth inh: -38; Measles CPE: 26; Yeast lifespan up: -3; DAT uptake mod: 0.0047; WT yeast gro inh: 15; RAM inhibit: 1

How did CC(NC(=O)/C(=C/c1ccc(OC(F)F)cc1)c1ccccc1)c1ccccc1 (stereo unspecified) do in these assays?
Yeast growth inh: -15; Measles CPE: 9; Yeast lifespan up: 17; WT yeast gro inh: 65*; RAM inhibit: 9.6*

How did CCOC(=O)c1ccccc1OCc1cc(/C=N/n2cncn2)ccc1OC do in these assays?
Yeast growth inh: -32; Measles CPE: 13; Yeast lifespan up: -1; DAT uptake mod: 1.2; WT yeast gro inh: -2; RAM inhibit: 2

How did CC1CC(C)CN(c2ccc([N+](=O)[O-])cc2-c2nn[nH]n2)C1 (stereo unspecified) do in these assays?
Yeast growth inh: 5; Measles CPE: 1; Yeast lifespan up: 1; WT yeast gro inh: -7; RAM inhibit: 0

Results for CC(C)CSC1=NSC2=NC(=O)/C(=C\c3coc4ccccc4c3=O)C(=N)N12 ?
WT yeast gro inh: 14; RAM inhibit: 9.0*

Results for CCN(Cc1ccccc1)c1ccc(/C=N/NC(=S)NC(C)C)cc1 ?
Yeast growth inh: -1; Measles CPE: 6; Yeast lifespan up: -1; WT yeast gro inh: 69*; RAM inhibit: 4

How did COc1ccc(C2C3=C(CCCC3=O)Nc3nc(SCc4ccc(C(=O)O)cc4)nn32)cc1OC (stereo unspecified) do in these assays?
Yeast growth inh: -55; Measles CPE: 31*; Yeast lifespan up: -7; DAT uptake mod: 0.79; WT yeast gro inh: 11; RAM inhibit: 8.8*

Results for Cc1ccc(N=N/C(=C\O)C(=O)c2ccncc2)cc1 ?
Yeast growth inh: 5; Measles CPE: 11; Yeast lifespan up: 22; DAT uptake mod: -0.081; WT yeast gro inh: -1; RAM inhibit: -1

What do the screens show for `C=CCOc1c(Br)cc(/C=N/Nc2ccc(C(=O)O)cc2)cc1OCC`?
Yeast growth inh: -36; Measles CPE: 6; Yeast lifespan up: 7; WT yeast gro inh: 63*; RAM inhibit: 2

Results for O=C(CCNS(=O)(=O)c1cccc2nsnc12)NCc1ccco1 ?
WT yeast gro inh: -12; RAM inhibit: 0

What do the screens show for `NC(=S)N/N=C/c1ccc(-c2cc(Cl)ccc2Cl)o1`?
Yeast growth inh: -75; Measles CPE: 7; Yeast lifespan up: -20; DAT uptake mod: -1; WT yeast gro inh: 72*; RAM inhibit: 1

What do the screens show for `Cc1cccc2c1N(CCCOc1ccccc1)C(=O)C2=O`?
Yeast growth inh: -6; Measles CPE: 5; Yeast lifespan up: -4; DAT uptake mod: -2.5; WT yeast gro inh: -1; RAM inhibit: -1

How did CCOc1ccc(C2=Nc3ccc(Br)cc3C(c3ccc(N4CCOCC4)cc3)=NN2)cc1 do in these assays?
Yeast growth inh: -25; Measles CPE: 10; Yeast lifespan up: 0; WT yeast gro inh: 29; RAM inhibit: 10*

What do the screens show for `COc1ccc(CNC(=O)c2c(O)c3cccc4c3n(c2=O)CCC4)cc1OC`?
Yeast growth inh: -52; Measles CPE: 15; Yeast lifespan up: 34*; DAT uptake mod: -0.12; WT yeast gro inh: 1; RAM inhibit: 3

What do the screens show for `COc1ccc(Nc2ncnc3scc(-c4ccc(OC)cc4)c23)cc1`?
Yeast growth inh: -35; Measles CPE: 6; Yeast lifespan up: -5; WT yeast gro inh: 72*; RAM inhibit: 6

Results for Cc1nc2ccccc2n1CSc1ccccc1 ?
Yeast growth inh: -49; Measles CPE: 29; Yeast lifespan up: 7; WT yeast gro inh: -3; RAM inhibit: 1

How did Clc1ccc2[nH]c3c(NCCCN4CCOCC4)ncnc3c2c1 do in these assays?
Yeast growth inh: -2; Measles CPE: 44*; Yeast lifespan up: -33; DAT uptake mod: -0.33; WT yeast gro inh: 1; RAM inhibit: 1
